Screening results from PubChem BioAssay.
KCNK3 inh: human KCNK3 channel inhibitors, primary screen, CHO cells, FluxOR thallium flux, B-score; Potassium channel subfamily K member 3 (Homo sapiens), O14649; FluxOR fluorescence; stronger effect = lower value; B-score at 10 µM; actives 0.84% (n = 340,000);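 active = B-score under library mean minus 4 SD, starting fluorescence ratio at most library mean plus 5 SD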;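 also: more negative B-score means stronger inhibition of thallium flux through KCNK3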
Target sequence (O14649 whole entry, looked up): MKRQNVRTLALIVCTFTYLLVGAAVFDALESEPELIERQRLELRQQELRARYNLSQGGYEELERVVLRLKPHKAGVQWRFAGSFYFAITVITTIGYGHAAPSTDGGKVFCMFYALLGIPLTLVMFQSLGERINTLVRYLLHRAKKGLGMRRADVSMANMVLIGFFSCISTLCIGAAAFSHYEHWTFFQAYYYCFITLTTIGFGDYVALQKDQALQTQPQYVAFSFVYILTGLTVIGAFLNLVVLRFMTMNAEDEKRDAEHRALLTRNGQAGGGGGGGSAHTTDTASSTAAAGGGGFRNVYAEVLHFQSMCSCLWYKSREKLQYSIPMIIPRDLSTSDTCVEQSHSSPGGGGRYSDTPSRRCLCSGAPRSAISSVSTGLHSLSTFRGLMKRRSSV
hERG rescue: hERG rescue from dofetilide block, primary screen, cell-based, CHO-hERG, FluxOR thallium flux, dofetilide IC70. Voltage-gated inwardly rectifying potassium channel KCNH2 (Homo sapiens), Q12809. dofetilide IC70 present. activation (rescue from dofetilide block), less the hit threshold, % at 10 µM. actives 0.51% (n = 310,000). AID 1511, 2009;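 active = activation above the mean of controls blocked by dofetilide plus 5 SD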;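 also: thallium influx through hERG after potassium depolarization seen as dye fluorescence rise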
Kir21 block: inhibitors of mouse Kir2.1 inward-rectifier potassium channel; Inward rectifier potassium channel 2 (Mus musculus), P35561; HEK293-Kir2.1, FluxOR thallium flux fluorescence; stronger effect = lower value; B-score at 10 µM; actives 0.85% (n = 310,000); AID 1672, 2009;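 active = fluorescence ratio B-score at or below minus 3 SD of library scores, with starting-brightness B-score within 2 SD, cut at about -4.2 in these data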;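 also: channel flux triggered by added potassium and thallium sulfate stimulus; B-score of peak minus minimum fluorescence over baseline after thallium stimulus; more negative B-score means stronger Kir2.1 block with less thallium influx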
KCNQ1 act: potentiators or activators of KCNQ1 channel, primary screen, cell-based, thallium flux, high-throughput; Potassium voltage-gated channel subfamily KQT member 1 (Homo sapiens), P51787; AID 2648, 2010; actives 0.35% (n = 310,000); CHO-K1 KCNQ1, thallium flux FluxOR fluorescence; stronger effect = higher value; B-score at 10 µM;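 active = fluorescence ratio B-score, a plate-corrected score, at least three library SD, with initial intensity B-score within 5 SD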
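Material: CHO-K1 cells stably expressing KCNQ1. Medium: assay buffer for compound exposure, DMSO matched across wells. Reagent: K+/Tl+ depolarizing stimulus. Compound dosing: single-concentration screen. Times: 37 °C overnight plating, 90-min dark dye load, 20-min compound pretreatment. Technique: FluxOR Tl+ flux fluorescence.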
KCNQ1 inh: inhibitors of human KCNQ1 channel, primary screen, cell-based, thallium flux, high-throughput; Potassium voltage-gated channel subfamily KQT member 1 (Homo sapiens), P51787; CHO-K1 KCNQ1, FluxOR thallium flux fluorescence; stronger effect = higher value; B-score at 10 µM; actives 1.3% (n = 310,000); AID 2642, 2010;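 active = compounds whose thallium flux B-score, printed positive for inhibition, exceeds three library SD while starting fluorescence stays within three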;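 also: channel opened by potassium depolarization with thallium stimulus after 20 min compound exposure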
KCNK9 inh: KCNK9 potassium channel inhibitors, primary screen, HEK293 cells, thallium flux. FluxOR thallium flux fluorescence; stronger effect = lower value. B-score at 10 µM. actives 1.2% (n = 310,000). AID 488922, 2010;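 active = ratio B-score over 3 SD below the library mean, with starting fluorescence within 5 SD of its mean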;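 also: negative B-score means less thallium flux so channel inhibition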
KCNK9 block conf: KCNK9 potassium channel inhibitors, confirmation, HEK293 cells, thallium flux, duplicate | shares compounds with KCNK9 inh | actives 43% (n = 4,900) | FluxOR thallium flux fluorescence | inhibition, % at 10 µM;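 active = thallium signal inhibited by more than 5 SD of the compound-free buffer control wells, on both duplicate plates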
Kir2-1 spec: mouse Kir2.1 channel inhibition, confirmation, selectivity assay for KCNK9 modulator project, cell-based, HEK293, thallium flux; shares compounds with KCNK9 inh; Kir2.1 cells, FluxOR thallium flux fluorescence; inhibition, % at 10 µM; actives 4% (n = 4,900); AID 492993, 2010;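 active = thallium signal drop more than 5 SD beyond the mean of the no-compound control wells, seen in both duplicate plates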;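 also: signal is fluorescence rise after thallium addition divided by baseline fluorescence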
HEK293 Tl ctr: thallium flux in non-induced HEK293 cells, confirmation, counter-screen for KCNK9 inhibitor project, cell-based, second counter screen, non-induced KCNK9-HEK293; shares compounds with KCNK9 inh; FluxOR thallium flux; inhibition, % at 10 µM; actives 40% (n = 4,900);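 active = thallium signal drop beyond 5 SD of the untreated control mean, on both duplicate plates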
Large screens that a line does not name were inactive (follow-up assays come after a bar, where shown); ! = a repeat was not active. Sampled rows, rich in hits. Any-hit rate of the full collection: about 3.7%.

CCCn1c(SCC(=O)Nc2ccc3c(c2)OCCO3)nnc1-c1ccco1	none
Nc1c(Cl)cc(C2=NCCn3nc4cc(C(F)(F)F)ccc4c32)cc1Cl	KCNQ1 act 8, KCNK9 inh -13.1 | KCNK9 block conf 58.5% | Kir2-1 spec inactive | HEK293 Tl ctr inactive
O=C1CNC(=S)N1CCc1ccccc1Cl	none
COc1cccc(CN(C)CC(=O)NCc2ccc(F)cc2)c1OC	none
S=c1nc(C2COc3ccccc3O2)[nH][nH]1 (stereo not drawn)	none | KCNK9 block conf inactive | Kir2-1 spec inactive | HEK293 Tl ctr inactive
CCCCn1c(SCc2nc3ccccc3s2)nc2ccccc2c1=O	KCNK9 inh -12 | KCNK9 block conf 68% | Kir2-1 spec inactive | HEK293 Tl ctr 40%
COc1ccc(-c2csc(NC(=O)c3ccccc3Br)c2C(=O)O)cc1	none
CC12CCC(=O)N1C(C(=O)Nc1cc(Cl)ccc1N1CCCC1)CS2 (stereo not drawn)	none (no result: hERG rescue, Kir21 block, KCNQ1 act, KCNQ1 inh, KCNK9 inh)
O=C(CS(=O)(=O)c1ccccc1)NCc1ccc(Cl)cc1	none
CCc1nc(SCC(=O)Nc2ccc(F)cc2)c2c(=O)n(C)c(=O)n(C)c2n1	none
COc1cccc(C2c3[nH]c4ccccc4c3CCN2Cc2cccn2-c2ncccn2)c1 (stereo not drawn)	KCNK9 inh -8.3 | KCNK9 block conf 40% | Kir2-1 spec inactive | HEK293 Tl ctr 48%
COc1ccc(CCNC(=O)c2ccc(Cl)c(S(=O)(=O)N(C)c3ccccc3)c2)cc1	none | KCNK9 block conf inactive | Kir2-1 spec inactive | HEK293 Tl ctr inactive
Nn1cnc2c(c1=O)C1(CCCCC1)Cc1ccccc1-2	none
COc1ccc(N2CC(NC(=O)NCC(C)C)CC2=O)cc1 (stereo not drawn)	none
COc1ccc(Nc2cc(C)nc3ccccc23)cc1	none
Cc1cc(C)cc(SCc2noc(C(=O)NCCC(C)C)c2C(=O)NCCC(C)C)c1	none | KCNK9 block conf inactive | Kir2-1 spec inactive | HEK293 Tl ctr inactive
COc1ccc(/C=C2/SC(=S)N(NS(=O)(=O)c3ccc(C)cc3)C2=O)cc1	KCNQ1 act 12 | KCNK9 block conf inactive | Kir2-1 spec inactive | HEK293 Tl ctr inactive
NC(=O)c1ccsc1NC(=O)c1ccc(S(=O)(=O)N2CCCc3ccccc32)cc1	none
O=C(O)c1cc2c(ccc3ccccc32)o1	none
CCOc1ccccc1CNC(=O)CCCc1cn(C)c2ccccc12	none | KCNK9 block conf inactive | Kir2-1 spec inactive | HEK293 Tl ctr inactive
Cc1ccc(C(=O)N2CCN(Cc3ccc4c(c3)OCO4)CC2)c(Cl)c1	none
Cc1ccc(S(=O)(=O)N(C)C)cc1-n1c(SCC(=O)Nc2ccc(F)c(F)c2F)nc2ccccc2c1=O	KCNK9 inh -14 | KCNK9 block conf 64% | Kir2-1 spec inactive | HEK293 Tl ctr 40%
CCc1cc(=O)oc2c(C)c(O)c(CN3CCCCC3)cc12	none
COc1cc(CNCc2cc(OC)c(OC)c(OC)c2)cc(OC)c1	none
O=C(C[n+]1ccccc1)N/N=C/c1ccc(Cl)cc1	none (no result: hERG rescue, Kir21 block, KCNQ1 act, KCNQ1 inh, KCNK9 inh)
COc1cccc(CN(C)c2nc(-c3cccs3)nc3ccccc23)c1	KCNK9 inh -9.2 | KCNK9 block conf 54% | Kir2-1 spec inactive | HEK293 Tl ctr 41%
CCOc1ccc2nc(N3CCCCCC3)sc2c1	none
Cc1cccc(CC(=O)OCn2nnc3ccccc3c2=O)c1	none | KCNK9 block conf inactive | Kir2-1 spec inactive | HEK293 Tl ctr inactive
COc1ccc2[nH]c(C(=O)N/N=C/c3ccccc3OC)cc2c1	none
O=C(O)Cn1c(COc2ccc(Cl)cc2)nc2ccccc21	none
CCCCn1c(N)c(N(CCOC)C(=O)CSc2nnc(-c3ccncc3)n2CCC)c(=O)[nH]c1=O	none
CC(=O)N1c2c(ccc3ccccc23)C(C)CC12CCCCC2 (stereo not drawn)	KCNK9 inh -14 | KCNK9 block conf 49% | Kir2-1 spec inactive | HEK293 Tl ctr 47%
CCNc1nc(NCC)n2c(SCC(=O)c3ccccc3Cl)nnc2n1	none
COc1cc2c3nc4n(c(=O)c3n(CC(=O)NCC3CCCO3)c2cc1OC)CCS4 (stereo not drawn)	none
CCN(CC)C(=O)c1sc2nc(-c3cccs3)cc(-c3ccc(Cl)cc3)c2c1N	none
CC(C)(C)c1cc(OC(=O)C2CCCC2)ccc1O	KCNK9 inh -8.19 | KCNK9 block conf 58.0% | Kir2-1 spec inactive | HEK293 Tl ctr inactive
COc1cccc(NC(=O)Nc2nc(SC)ns2)c1	none
Nn1cnc2cc3ccccc3cc2c1=O	none
CC(=O)c1cccc(NC(=O)C(OC(=O)/C=C/c2ccc3c(c2)OCO3)c2ccccc2)c1 (stereo not drawn)	KCNK9 inh -9.31 | KCNK9 block conf 24.0% | Kir2-1 spec inactive | HEK293 Tl ctr inactive
CCCCc1cc(O)c(CCCC)c(O)c1	KCNK9 inh -11.5 | KCNK9 block conf 64.5% | Kir2-1 spec inactive | HEK293 Tl ctr 35.5%
c1ccc(C2CC(c3cccs3)=NN2c2ccccc2)cc1 (stereo not drawn)	KCNK9 inh -8.73 | KCNK9 block conf 48.5% | Kir2-1 spec inactive | HEK293 Tl ctr inactive
